In ChEMBL document CHEMBL3872272, “Synthesis and optimization of novel α-phenylglycinamides as selective TRPM8 antagonists” (Bioorg Med Chem, 2017):

Experiments:
[1] = Volume of distribution at steady state in Sprague-Dawley rat at 1 mg/kg, iv administered as single dose by LC-MS/MS method; assay type: ADME, organism-based; conditions: in vivo, read-out: Vdss
Outline: (§1)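 Single oral (10 mg/kg) or intravenous (1 mg/kg) dose in rats, n = 3. Jugular vein blood taken at 2, 15 and 30 min and 1, 2, 4 and 6 h. Plasma concentrations measured by LC-MS/MS.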

[2] = Cmax in Sprague-Dawley rat at 10 mg/kg, po administered as single dose by LC-MS/MS method; assay type: ADME, organism-based; design: dose 10 mg/kg, route oral; conditions: in vivo; outline: as §1
[3] = Tmax in Sprague-Dawley rat at 10 mg/kg, po administered as single dose by LC-MS/MS method; assay type: ADME, organism-based; conditions: in vivo; outline: as §1
[4] = Bioavailability in Sprague-Dawley rat at 10 mg/kg, po administered as single dose by LC-MS/MS method; assay type: ADME, organism-based; conditions: in vivo; outline: as §1
[5] = Plasma concentration in Sprague-Dawley rat model of distension-induced rhythmic bladder contraction at 1 mg/kg, iv measured after 15 mins; assay type: ADME, organism-based
[6] = Plasma concentration in Sprague-Dawley rat model of distension-induced rhythmic bladder contraction at 10 mg/kg, po measured after 3.5 hrs; assay type: ADME, organism-based
[7] = Drug metabolism in rat plasma assessed as hydrolyzation of methyl ester to carboxylic acid; assay type: ADME, cell-free

SMILES	Vd [1] [L/kg]	Cmax [2] [µM]	Tmax [3] [min]	bioavailability [4] [%]	concentration at […] [5] [µM]	concentration at 3.5 h [6] [µM]	Drug metabolism [7]
C[C@H](c1cc(F)cc(F)c1)N(C(=O)c1ccccc1)[C@@H](C(N)=O)c1ccccc1	1.2	3.23	50	59	1.12	> 1	–
COC(=O)[C@@H](c1ccccc1)N(Cc1cccc(OC)c1)C(=O)c1ccccc1	–	–	–	–	–	–	Metabolite_Detected
